# Calls of active or inactive are those of the source. No cut-off for these calls is given here.
# Target: T1, BAG family molecular chaperone regulator 3 (Homo sapiens, UniProt O95817)
# Test: Binding affinity to C-terminal His tagged human BAG3 transfected in HEK293T cells assessed as intermolecular nuclear overhauser effect mediated protein magnetization at 125 uM by waterLOGSY experiment
# Assay type: cell-based
# Method in brief: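 Ligand-observed NMR in 50 mM sodium phosphate pH 7.8, 150 mM NaCl, 0.04% NaN3, 1.3% DMSO-d6, 5% D2O. Compound at 125 µM with 5 µM BAG3-His (HEK-293T expressed, purified by IMAC and SEC), each also run without protein. WaterLOGSY used 240 scans, 1.5 s mixing and water inversion at 4.7 ppm. STD used 256 scans with protein saturation at 0.4 ppm.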
# T1 sequence (O95817 whole entry): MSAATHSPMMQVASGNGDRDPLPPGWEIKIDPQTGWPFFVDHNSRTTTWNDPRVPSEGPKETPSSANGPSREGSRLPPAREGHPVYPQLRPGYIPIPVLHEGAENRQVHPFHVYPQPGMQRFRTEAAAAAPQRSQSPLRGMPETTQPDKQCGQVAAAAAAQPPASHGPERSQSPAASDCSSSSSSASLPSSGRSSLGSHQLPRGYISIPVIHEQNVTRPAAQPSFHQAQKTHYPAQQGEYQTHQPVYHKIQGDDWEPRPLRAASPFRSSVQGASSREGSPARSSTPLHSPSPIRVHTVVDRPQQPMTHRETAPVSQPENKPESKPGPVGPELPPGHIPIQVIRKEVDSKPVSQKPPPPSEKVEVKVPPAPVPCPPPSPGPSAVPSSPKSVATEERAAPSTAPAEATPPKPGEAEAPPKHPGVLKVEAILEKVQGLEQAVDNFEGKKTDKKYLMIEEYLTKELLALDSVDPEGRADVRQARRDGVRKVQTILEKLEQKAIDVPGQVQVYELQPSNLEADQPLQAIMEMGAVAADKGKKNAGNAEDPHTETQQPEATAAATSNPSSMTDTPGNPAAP
row,Activity,Structure (SMILES)
1,Active,CCOC(=O)CN1C(=O)S/C(=C\c2ccc(O)c(O)c2)C1=O

# Test system: not listed separately
# Test: Cytotoxicity against resting human PBMC cells assessed as cell growth inhibition incubated for 72 hrs by MTT assay
# Assay type: toxicity, cell-based
row,Structure (SMILES),GI50 at 72 h [µM]
1,CCOC(=O)CN1C(=O)S/C(=C\c2ccc(O)c(O)c2)C1=O,> 100

# Target: T1, BAG family molecular chaperone regulator 3
# Test: Binding affinity to CM4 sensorchip immobilized C-terminal His tagged human BAG3 transfected in HEK293T cells at 50 uM by SPR analysis
# Method in brief: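 SPR screen on BAG3-His amine-coupled to a CM4 chip at 60 µg/mL in pH 2.8 acetate. Compound at 50 µM in PBS with 5% DMSO and 0.05% P20 was injected for 90 s at 30 µL/min, then washed. Chip regenerated with 10 mM glycine pH 3. Bound RU read at equilibrium against a void flow cell; 3–10 repeats, mean ± SEM.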
row,Structure (SMILES),Activity
1,CCOC(=O)CN1C(=O)S/C(=C\c2ccc(O)cc2)C1=O,inactive
2,CCOC(=O)CN1C(=O)S/C(=C\c2ccc(F)cc2)C1=O,inactive
3,CCOC(=O)CN1C(=O)SC(Cc2ccc(O)c(O)c2)C1=O (stereo not drawn),inactive
4,CCOC(=O)CN1C(=O)S/C(=C\c2ccc(OC)c(OC)c2)C1=O,inactive
5,CCOC(=O)CN1C(=O)S/C(=C\c2ccc(Cl)c(Cl)c2)C1=O,inactive
6,CCOC(=O)CN1C(=O)S/C(=C\c2ccc(OC)nc2)C1=O,inactive
7,CCOC(=O)CN1C(=O)S/C(=C\c2ccc3c(c2)OCCO3)C1=O,inactive
8,CCOC(=O)CN1C(=O)S/C(=C\c2ccc(O)c(F)c2)C1=O,inactive
9,O=C(O)CN1C(=O)S/C(=C\c2ccc(O)c(O)c2)C1=O,inactive
10,CCOC(=O)CN1C(=O)S/C(=C\c2cccc(O)c2)C1=O,inactive
11,O=C(CN1C(=O)S/C(=C\c2cc(Cl)c(O)c(Cl)c2)C1=O)N1CCOCC1,inactive
12,O=C(CN1C(=O)S/C(=C\c2ccc(O)c(O)c2)C1=O)OCc1ccccc1,inactive
13,CCOC(=O)C(C)N1C(=O)S/C(=C\c2ccc(O)nc2)C1=O (racemic),inactive
14,CCOC(=O)C(C)N1C(=O)S/C(=C\c2cc(F)c(O)c(F)c2)C1=O (racemic),inactive
15,CCOC(=O)C(C)N1C(=O)S/C(=C\c2ccc3c(c2)NC(=O)CO3)C1=O (racemic),inactive

# Now from value to compound:
row,Activity,Structure (SMILES)
1,inactive,CCOC(=O)C(C)N1C(=O)/C(=C/c2ccc(O)c(O)c2)N(C)C1=O (stereo not drawn)
2,inactive,CS(=O)(=O)Nc1ccc(/C=C2\SC(=O)N(CC(=O)N3CCOCC3)C2=O)cc1
3,inactive,CCOC(=O)CN1C(=O)S/C(=C(/C)c2ccc(O)c(O)c2)C1=O
4,inactive,CN(C)C(=O)CN1C(=O)S/C(=C\c2ccc(O)c(O)c2)C1=O
5,inactive,CCOCCN1C(=O)S/C(=C\c2ccc(O)c(O)c2)C1=O
6,inactive,CCNC(=O)C(C)N1C(=O)S/C(=C\c2ccc(O)c(O)c2)C1=O (racemic)

# Test system: A549
# Test: Antiproliferative activity against human A549 cells assessed as cell growth inhibition incubated for 72 hrs by resazurin dye based analysis
# Assay type: functional
# Method in brief: (§1)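 Cells seeded at 2000/well, treated 24 h later with compounds in a 6-point 2-fold dose series, duplicate wells, two independent experiments. After 72 h, resazurin was added at 44 µM final for 3 h at 37 °C and fluorescence was read at 590 nm. Viability was normalized to 1 µM bortezomib (positive) and 0.5% DMSO (negative) controls. GI50 is the mean ± SEM of dose-response curves.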
row,Structure (SMILES),GI50 [µM]
1,CCOC(=O)CN1C(=O)S/C(=C\c2ccc(O)cc2)C1=O,> 100
2,CCOC(=O)CN1C(=O)S/C(=C\c2ccc(F)cc2)C1=O,> 100
3,CCOC(=O)CN1C(=O)SC(Cc2ccc(O)c(O)c2)C1=O (stereo not drawn),> 100
4,CCOC(=O)CN1C(=O)S/C(=C\c2ccc(OC)c(OC)c2)C1=O,> 100
5,CCOC(=O)CN1C(=O)S/C(=C\c2ccc(Cl)c(Cl)c2)C1=O,> 100
6,CCOC(=O)CN1C(=O)S/C(=C\c2ccc(OC)nc2)C1=O,> 100
7,CCOC(=O)CN1C(=O)S/C(=C\c2ccc3c(c2)OCCO3)C1=O,> 100
8,CCOC(=O)CN1C(=O)S/C(=C\c2ccc(O)c(F)c2)C1=O,> 100
9,O=C(O)CN1C(=O)S/C(=C\c2ccc(O)c(O)c2)C1=O,> 100
10,CCOC(=O)CN1C(=O)S/C(=C\c2cccc(O)c2)C1=O,> 100
11,O=C(CN1C(=O)S/C(=C\c2cc(Cl)c(O)c(Cl)c2)C1=O)N1CCOCC1,> 100
12,CCOC(=O)C(C)N1C(=O)S/C(=C\c2ccc(O)nc2)C1=O (racemic),> 100
13,CCOC(=O)C(C)N1C(=O)S/C(=C\c2cc(F)c(O)c(F)c2)C1=O (racemic),> 100
14,CCOC(=O)C(C)N1C(=O)S/C(=C\c2ccc3c(c2)NC(=O)CO3)C1=O (racemic),> 100

# Further lines, results first:
row,GI50 [µM],Structure (SMILES)
1,42.5,CCOC(=O)CN1C(=O)S/C(=C\c2ccc(O)c(O)c2)C1=O
2,52.6,CCOC(=O)C(C)N1C(=O)/C(=C/c2ccc(O)c(O)c2)N(C)C1=O (stereo not drawn)
3,47.7,CS(=O)(=O)Nc1ccc(/C=C2\SC(=O)N(CC(=O)N3CCOCC3)C2=O)cc1
4,44.2,CCOC(=O)CN1C(=O)S/C(=C(/C)c2ccc(O)c(O)c2)C1=O
5,48.3,CN(C)C(=O)CN1C(=O)S/C(=C\c2ccc(O)c(O)c2)C1=O
6,34.3,CCOCCN1C(=O)S/C(=C\c2ccc(O)c(O)c2)C1=O
7,70.9,CCNC(=O)C(C)N1C(=O)S/C(=C\c2ccc(O)c(O)c2)C1=O (racemic)

# Target: T1, BAG family molecular chaperone regulator 3
# Test: Binding affinity to CM4 sensorchip immobilized glycosylated C-terminal His tagged human BAG3 transfected in HEK293T cells assessed as dissociation constant by SPR analysis
# Method in brief: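 SPR single-cycle kinetics on CM4-immobilized HEK-293T-expressed BAG3-His. Increasing compound concentrations in PBS with 5% DMSO and 0.05% P20 were injected at 30 µL/min without regeneration between injections, with blank subtraction. Kd from steady-state analysis, reported as mean ± SEM and compared by Student t-test.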
row,Kd [µM],Structure (SMILES)
1,233,CCOC(=O)CN1C(=O)S/C(=C\c2ccc(O)c(O)c2)C1=O

# Test system: HD-MB03
# Test: Antiproliferative activity against human HD-MB03 cells assessed as cell growth inhibition incubated for 72 hrs by resazurin dye based analysis
# Assay type: functional
# Method in brief: as §1
row,Structure (SMILES),GI50 [µM]
1,CCOC(=O)CN1C(=O)S/C(=C\c2ccc(O)cc2)C1=O,29.5
2,CCOC(=O)CN1C(=O)S/C(=C\c2ccc(F)cc2)C1=O,34.7
3,CCOC(=O)CN1C(=O)SC(Cc2ccc(O)c(O)c2)C1=O (stereo not drawn),49
4,CCOC(=O)CN1C(=O)S/C(=C\c2ccc(OC)c(OC)c2)C1=O,45
5,CCOC(=O)CN1C(=O)S/C(=C\c2ccc(Cl)c(Cl)c2)C1=O,> 100
6,CCOC(=O)CN1C(=O)S/C(=C\c2ccc(OC)nc2)C1=O,41.1
7,CCOC(=O)CN1C(=O)S/C(=C\c2ccc3c(c2)OCCO3)C1=O,> 100
8,CCOC(=O)CN1C(=O)S/C(=C\c2ccc(O)c(O)c2)C1=O,14.8
9,CCOC(=O)C(C)N1C(=O)/C(=C/c2ccc(O)c(O)c2)N(C)C1=O (stereo not drawn),53.3
10,CCOC(=O)CN1C(=O)S/C(=C\c2ccc(O)c(F)c2)C1=O,58.3
11,CS(=O)(=O)Nc1ccc(/C=C2\SC(=O)N(CC(=O)N3CCOCC3)C2=O)cc1,47.4
12,O=C(O)CN1C(=O)S/C(=C\c2ccc(O)c(O)c2)C1=O,> 100
13,CCOC(=O)CN1C(=O)S/C(=C(/C)c2ccc(O)c(O)c2)C1=O,6.4
14,CN(C)C(=O)CN1C(=O)S/C(=C\c2ccc(O)c(O)c2)C1=O,36.4
15,CCOC(=O)CN1C(=O)S/C(=C\c2cccc(O)c2)C1=O,40.7
16,O=C(CN1C(=O)S/C(=C\c2cc(Cl)c(O)c(Cl)c2)C1=O)N1CCOCC1,> 100
17,CCOCCN1C(=O)S/C(=C\c2ccc(O)c(O)c2)C1=O,17.8
18,CCNC(=O)C(C)N1C(=O)S/C(=C\c2ccc(O)c(O)c2)C1=O (racemic),53.1
19,CCOC(=O)C(C)N1C(=O)S/C(=C\c2ccc(O)nc2)C1=O (racemic),> 100
20,CCOC(=O)C(C)N1C(=O)S/C(=C\c2cc(F)c(O)c(F)c2)C1=O (racemic),> 100
21,CCOC(=O)C(C)N1C(=O)S/C(=C\c2ccc3c(c2)NC(=O)CO3)C1=O (racemic),40.7

# Test system: not listed separately
# Test: Cytotoxicity against PHA stimulated human PBMC cells assessed as cell growth inhibition incubated for 72 hrs by MTT assay
# Assay type: toxicity, cell-based
row,Structure (SMILES),GI50 at 72 h [µM]
1,CCOC(=O)CN1C(=O)S/C(=C\c2ccc(O)c(O)c2)C1=O,> 100

# Test system: RS4-11
# Test: Antiproliferative activity against human RS4-11 cells assessed as cell growth inhibition incubated for 72 hrs by resazurin dye based analysis
# Assay type: functional
# Method in brief: as §1
row,Structure (SMILES),GI50 [µM]
1,CCOC(=O)CN1C(=O)S/C(=C\c2ccc(O)cc2)C1=O,> 100
2,CCOC(=O)CN1C(=O)S/C(=C\c2ccc(F)cc2)C1=O,> 100
3,CCOC(=O)CN1C(=O)SC(Cc2ccc(O)c(O)c2)C1=O (stereo not drawn),27.6
4,CCOC(=O)CN1C(=O)S/C(=C\c2ccc(OC)c(OC)c2)C1=O,> 100
5,CCOC(=O)CN1C(=O)S/C(=C\c2ccc(Cl)c(Cl)c2)C1=O,> 100
6,CCOC(=O)CN1C(=O)S/C(=C\c2ccc(OC)nc2)C1=O,> 100
7,CCOC(=O)CN1C(=O)S/C(=C\c2ccc3c(c2)OCCO3)C1=O,> 100
8,CCOC(=O)CN1C(=O)S/C(=C\c2ccc(O)c(F)c2)C1=O,> 100
9,O=C(O)CN1C(=O)S/C(=C\c2ccc(O)c(O)c2)C1=O,> 100
10,CCOC(=O)CN1C(=O)S/C(=C\c2cccc(O)c2)C1=O,55
11,O=C(CN1C(=O)S/C(=C\c2cc(Cl)c(O)c(Cl)c2)C1=O)N1CCOCC1,> 100
12,CCOC(=O)C(C)N1C(=O)S/C(=C\c2ccc(O)nc2)C1=O (racemic),> 100
13,CCOC(=O)C(C)N1C(=O)S/C(=C\c2cc(F)c(O)c(F)c2)C1=O (racemic),> 100
14,CCOC(=O)C(C)N1C(=O)S/C(=C\c2ccc3c(c2)NC(=O)CO3)C1=O (racemic),28.1

# More lines, now with the values ahead:
row,GI50 [µM],Structure (SMILES)
1,6.4,CCOC(=O)CN1C(=O)S/C(=C\c2ccc(O)c(O)c2)C1=O
2,17.8,CCOC(=O)C(C)N1C(=O)/C(=C/c2ccc(O)c(O)c2)N(C)C1=O (stereo not drawn)
3,12.4,CS(=O)(=O)Nc1ccc(/C=C2\SC(=O)N(CC(=O)N3CCOCC3)C2=O)cc1
4,7.25,CCOC(=O)CN1C(=O)S/C(=C(/C)c2ccc(O)c(O)c2)C1=O
5,25.6,CN(C)C(=O)CN1C(=O)S/C(=C\c2ccc(O)c(O)c2)C1=O
6,6.1,CCOCCN1C(=O)S/C(=C\c2ccc(O)c(O)c2)C1=O
7,24.8,CCNC(=O)C(C)N1C(=O)S/C(=C\c2ccc(O)c(O)c2)C1=O (racemic)
